{
  "source": "ChEMBL document CHEMBL1629563",
  "about": "“Pharmacokinetic and safety evaluation of BILR 355, a second-generation nonnucleoside reverse transcriptase inhibitor, in healthy volunteers” (Antimicrob Agents Chemother, 2008)",
  "key": {"Homo sapiens [1]": {"test_system": "Homo sapiens", "assay": "Toxicity in healthy human assessed as occurrence of neurological eyelid disorder at 1 mg, po administered as single dose relative to control", "format": "organism-based", "settings": "in vivo"}, "Homo sapiens [2]": {"test_system": "Homo sapiens", "assay": "Toxicity in healthy human assessed as occurrence of palpitations at 5 mg, po administered as single dose relative to control", "format": "organism-based", "settings": "in vivo"}, "[3]": {"assay": "Mean residence time in high fat fed healthy human at 50 mg, po administered as single dose coadministered with 100 mg of ritonavir", "format": "ADME, organism-based", "settings": "in vivo"}, "[4]": {"assay": "Apparent volume of distribution at steady state in healthy human at 5 mg, po administered as single dose coadministered with 100 mg of ritonavir", "format": "ADME, organism-based", "settings": "in vivo, read-out: Vss/F", "method_in_brief": "(§1)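 Healthy male volunteers, fasted overnight, got one oral dose of BILR 355 in PEG solution with 200 ml water. Ritonavir 100 mg was given 10 h before and again with the dose. Plasma was sampled (EDTA) from predose to 144 h and assayed by validated LC-MS/MS. Cmax and Vz/F came from noncompartmental analysis. Vss/F = CL/F·(MRTp.o. − 1/Ka), with Ka from compartmental modelling.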"}, "[5]": {"assay": "Apparent volume of distribution at steady state in healthy human at 25 mg, po administered as single dose coadministered with 100 mg of ritonavir", "format": "ADME, organism-based", "settings": "in vivo, read-out: Vss/F", "method_in_brief": "as §1"}, "Homo sapiens [6]": {"test_system": "Homo sapiens", "assay": "Ratio of AUC (0 to infinity) in human at 50 mg, po in presence of 100 mg of ritonavir to AUC (0 to infinity) in human at 50 mg, po", "format": "ADME, organism-based", "settings": "in vivo"}, "[7]": {"assay": "AUC (0 to infinity) in healthy human at 25 mg, po administered as single dose", "format": "ADME, organism-based", "design": "dose 25 mg, route oral, time infinity", "settings": "plasma", "method_in_brief": "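Healthy male volunteers, six active plus two placebo per dose group, single oral dose in PEG solution with 200 ml water after overnight fast; breakfast 60 to 90 min post-dose. EDTA plasma sampled predose to 144 h. Assayed by validated LC-MS/MS after protein precipitation. Noncompartmental analysis, AUC by linear up/log down trapezoidal rule; Vss = CL/F·(MRTp.o. − 1/Ka).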"}, "[8]": {"assay": "Mean residence time in healthy human at 50 mg, po administered as single dose", "format": "ADME, organism-based", "settings": "in vivo"}, "[9]": {"assay": "Cmax in healthy human at 75 mg, po administered as single dose coadministered with 100 mg of ritonavir by high-pressure liquid chromatography-tandem mass spectrometry/mass spectrometry method", "format": "ADME, organism-based", "design": "dose 75 mg, route oral", "settings": "in vivo", "method_in_brief": "as §1"}, "Homo sapiens [10]": {"test_system": "Homo sapiens", "assay": "Toxicity in healthy human assessed as occurrence of headache at 25 mg, po administered as single dose relative to control", "format": "organism-based", "settings": "in vivo"}},
  "data": [
    {"smiles": "CCN1c2ncc(CCOc3cc[n+]([O-])c4ccccc34)cc2C(=O)N(C)c2cccnc21", "note": "[BILR 355]", "values": [
      {"measurement": "Activity", "setting": "Homo sapiens [1]", "value": 0, "unit": "%"},
      {"measurement": "Activity", "setting": "Homo sapiens [2]", "value": 0, "unit": "%"},
      {"measurement": "MRT", "setting": "[3]", "value": 18.7, "unit": "h"},
      {"measurement": "Vd/F", "setting": "[4]", "value": 166, "unit": "L"},
      {"measurement": "Vd/F", "setting": "[5]", "value": 102, "unit": "L"},
      {"measurement": "Ratio", "setting": "Homo sapiens [6]", "value": 15.5},
      {"measurement": "AUC(0-inf)", "setting": "[7]", "value": 142, "unit": "ng·h/mL"},
      {"measurement": "MRT", "setting": "[8]", "value": 3.2, "unit": "h"},
      {"measurement": "Cmax", "setting": "[9]", "value": 812, "unit": "ng/mL"},
      {"measurement": "Activity", "setting": "Homo sapiens [10]", "value": 16.7, "unit": "%"}
    ]}
  ]
}
